{"source": "paper PMC4124067", "about": "(International Journal of Nanomedicine, 2014)", "key": {"[1]": {"system": "orthotopic Lewis lung carcinoma", "details": "cited from earlier work"}, "tubulin": {"system": "tubulin", "test": "Tubulin polymerization assay", "format": "biochemical", "in_short": "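Kit-based assay: 3 mg/mL tubulin in 80 mM PIPES, pH 6.9, with glycerol, run at 37°C. Test compound at 10 and 34 μM, parent drug at 10 μM as positive control, plus untreated control. Polymerization followed as OD340, read once per minute for 60 min. Maximum rate (Vmax, mOD/min) and time to reach it taken from the curves.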"}, "[2]": {"system": "A549-luc-c8 human lung adenocarcinoma cells", "test": "MTT cytotoxicity assay", "format": "cell-based", "details": "48 h", "in_short": "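A549-luc-c8 luciferase-expressing cells grown in RPMI 1640 with 10% FBS and antibiotic at 37°C, 5% CO2. Seeded at 5,000 cells per 100 μL medium per well. Free parent drug, conjugate nanoparticles or blank nanoparticles added across a concentration series for 48 h at 37°C. MTT then added for 3 h, dye dissolved in DMSO, A570 read. IC50 taken from survival plots; blank-particle IC50 expressed at drug-equivalent dose.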"}}, "note": "Like-named read-outs stand apart in the source and are kept apart here."}
{"smiles": "N.N.[Cl][Pt][Cl]", "note": "[Cisplatin, cisplatin]", "values": [{"measurement": "therapeutic effect", "setting": "[1]; treatment starting on day 1", "result": "suppressed primary lung tumor growth and lymph node metastasis"}, {"measurement": "therapeutic effect", "setting": "[1]; treatment starting on day 10", "result": "failed to show any significant therapeutic effect"}]}
{"smiles": "CC(=O)O[C@H]1C(=O)[C@@]2(C)[C@H]([C@H](OC(=O)c3ccccc3)[C@]3(O)C[C@H](OC(=O)[C@H](O)[C@@H](NC(=O)c4ccccc4)c4ccccc4)C(C)=C1C3(C)C)[C@]1(OC(C)=O)CO[C@@H]1C[C@@H]2O", "note": "[PX, paclitaxel]", "values": [{"measurement": "Vmax (maximum rate of tubulin polymerization)", "setting": "tubulin; 10 μM, 37°C, 3 mg/mL tubulin", "result": "29.0±0.0", "unit": "mOD/min"}, {"measurement": "time at which Vmax was reached", "setting": "tubulin; 60 minute time course", "result": "0 to 3", "unit": "min"}, {"measurement": "IC50", "setting": "[2]", "result": "5.3 ± 3.2", "unit": "nM"}]}
